Experimental data: ChEMBL document CHEMBL1154533, “Syntheses and evaluation of glucosyl aryl thiosemicarbazide and glucosyl thiosemicarbazone derivatives as antioxidant and anti-dyslipidemic agents” (2009)

Legend:
Design in all cases: scale not given: the % may be the effect or the level left
[1] = Antioxidant activity assessed as reduction in lipid peroxidation in microsomes at 200 ug/mL measured as malondialdehyde formation by spectrophotometry relative to control; assay type: functional; settings: Microsome
Rattus norvegicus [2] = test: Antidyslipidemic activity against triton-induced inhibition of post heparin lipolytic activity in Charles Foster rat hyperlipidemia model assessed as formation of free fatty acid per mL of plasma at 100 mg/kg, po after 18 hrs relative to control; assay type: functional
In short: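 Triton WR-1339 rat model (400 mg/Kg ip; compound 100 mg/Kg po in gum acacia, given with triton; six rats per group). Post-heparin lipolytic activity was measured in plasma collected at 18 h. Expressed as nmol free fatty acid formed/h/mL plasma; mean ± SD.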

[3] = Antioxidant activity assessed as reduction in lipid peroxidation in microsomes at 100 ug/mL measured as malondialdehyde formation by spectrophotometry relative to control; assay type: functional; settings: Microsome
[4] = Antioxidant activity assessed as reduction in generation of hydroxyl radicals at 100 ug/mL measured as malondialdehyde formation by spectrophotometry relative to control; assay type: functional
Rattus norvegicus [5] = test: Antidyslipidemic activity against triton-induced hyperlipidemia in Charles Foster rat assessed as reduction in phospholipid level at 100 mg/kg, po after 18 hrs relative to control; assay type: functional
In short: (§1)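 Adult male Charles Foster rats (200 […] 225 g), six per group. Triton WR-1339 at 400 mg/Kg ip induced hyperlipidemia. Test compound was given at 100 mg/Kg po, suspended in 0.2% w/v gum acacia in water, at the same time as triton; vehicle controls were included. After 18 h, retro-orbital blood was taken into EDTA and plasma obtained (2500 g, 4 °C, 10 min). Plasma was diluted 1:3 in saline and TC, PL and Tg measured by standard methods. Reported as mean […] SD; Student's t-test.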

Rattus norvegicus [6] = test: Decrease in triton-induced increase in protein level in Charles Foster rat hyperlipidemia model at 100 mg/kg, po after 18 hrs relative to control; assay type: functional
[7] = Antioxidant activity assessed as reduction in generation of superoxide radicals at 100 ug/mL measured as formazone formation by spectrophotometry relative to control; assay type: functional
In short: (§2)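 Superoxide was generated enzymatically with xanthine ([…]), xanthine oxidase (0.04 U) and nitroblue tetrazolium (320 μM) in 100 mM phosphate buffer, pH 8.2, with or without compound. Incubated 30 min at 37 °C, then stopped with glacial acetic acid. Formazone was quantified spectrophotometrically (nmol/min). Mean ± SD of six; Student's t-test.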

[8] = Antioxidant activity assessed as reduction in generation of hydroxyl radicals at 200 ug/mL measured as malondialdehyde formation by spectrophotometry relative to control; assay type: functional
[9] = Antioxidant activity assessed as reduction in generation of superoxide radicals at 200 ug/mL measured as formazone formation by spectrophotometry relative to control; assay type: functional; in short: as §2
Rattus norvegicus [10] = test: Antidyslipidemic activity against triton-induced hyperlipidemia in Charles Foster rat assessed as reduction in total cholesterol level at 100 mg/kg, po after 18 hrs relative to control; assay type: functional; in short: as §1
Rattus norvegicus [11] = test: Antidyslipidemic activity against triton-induced hyperlipidemia in Charles Foster rat assessed as reduction in triglyceride level at 100 mg/kg, po after 18 hrs relative to control; assay type: functional; in short: as §1
[12] = Antioxidant activity assessed as reduction in lipid peroxidation in microsomes at 200 ug/mL measured as malondialdehyde formation by spectrophotometry relative to control; settings: Microsome

Compound: CC(=O)OC[C@H]1O[C@@H](NC(=S)N/N=C/c2ccc([N+](=O)[O-])s2)[C@H](OC(C)=O)[C@@H](OC(C)=O)[C@@H]1OC(C)=O
- Activity [1]: 23%
- Activity (Rattus norvegicus [2]): 14%
- Activity [3]: 11%
- Activity [4]: 20%
- Activity (Rattus norvegicus [5]): 16%
- Activity (Rattus norvegicus [6]): 19%
- Activity [7]: 20%
- Activity [8]: 37%
- Activity [9]: 34%
- Activity (Rattus norvegicus [10]): 13%
- Activity (Rattus norvegicus [11]): 14%

Compound: Oc1ncnc2[nH]ncc12
- Activity [7]: 77%

Compound: CC(=O)OC[C@H]1O[C@@H](NC(=S)NNc2ccc(F)cc2F)[C@H](OC(C)=O)[C@@H](OC(C)=O)[C@@H]1OC(C)=O
- Activity [1]: 31%
- Activity (Rattus norvegicus [2]): 23%
- Activity [3]: 24%
- Activity [4]: 20%
- Activity (Rattus norvegicus [5]): 25%
- Activity (Rattus norvegicus [6]): 20%
- Activity [7]: 16%
- Activity [8]: 35%
- Activity [9]: 27%
- Activity (Rattus norvegicus [10]): 24%
- Activity (Rattus norvegicus [11]): 25%

Compound: CC(=O)OC[C@H]1O[C@@H](NC(=S)NNc2ccc([N+](=O)[O-])cc2[N+](=O)[O-])[C@H](OC(C)=O)[C@@H](OC(C)=O)[C@@H]1OC(C)=O
- Activity [1]: 36%
- Activity (Rattus norvegicus [2]): 17%
- Activity [3]: 23%
- Activity [4]: 18%
- Activity (Rattus norvegicus [5]): 10%
- Activity (Rattus norvegicus [6]): 13%
- Activity [7]: 22%
- Activity [8]: 26%
- Activity [9]: 28%
- Activity (Rattus norvegicus [10]): 13%
- Activity (Rattus norvegicus [11]): 8%

Compound: CC(=O)OC[C@H]1O[C@@H](NC(=S)N/N=C/c2ccncc2)[C@H](OC(C)=O)[C@@H](OC(C)=O)[C@@H]1OC(C)=O
- Activity [1]: 33%
- Activity (Rattus norvegicus [2]): 8%
- Activity [3]: 22%
- Activity [4]: 11%
- Activity (Rattus norvegicus [5]): 11%
- Activity (Rattus norvegicus [6]): 11%
- Activity [7]: 14%
- Activity [8]: 23%
- Activity [9]: 25%
- Activity (Rattus norvegicus [10]): 11%
- Activity (Rattus norvegicus [11]): 8%

Compound: CC(=O)OC[C@H]1O[C@@H](NC(=S)NNc2ccccc2)[C@H](OC(C)=O)[C@@H](OC(C)=O)[C@@H]1OC(C)=O
- Activity [1]: 39%
- Activity (Rattus norvegicus [2]): 8%
- Activity [3]: 23%
- Activity [4]: 25%
- Activity (Rattus norvegicus [5]): 10%
- Activity (Rattus norvegicus [6]): 16%
- Activity [7]: 19%
- Activity [8]: 42%
- Activity [9]: 32%
- Activity (Rattus norvegicus [10]): 11%
- Activity (Rattus norvegicus [11]): 9%

Compound: CC(=O)OC[C@H]1O[C@@H](NC(=S)N/N=C/c2cccnc2)[C@H](OC(C)=O)[C@@H](OC(C)=O)[C@@H]1OC(C)=O
- Activity [1]: 26%
- Activity (Rattus norvegicus [2]): 9%
- Activity [3]: 18%
- Activity [4]: 13%
- Activity (Rattus norvegicus [5]): 14%
- Activity (Rattus norvegicus [6]): 14%
- Activity [7]: 16%
- Activity [8]: 26%
- Activity [9]: 28%
- Activity (Rattus norvegicus [10]): 15%
- Activity (Rattus norvegicus [11]): 10%

Compound: COc1ccc(/C=N/NC(=S)N[C@@H]2O[C@H](COC(C)=O)[C@@H](OC(C)=O)[C@H](OC(C)=O)[C@H]2OC(C)=O)cc1
- Activity [1]: 35%
- Activity (Rattus norvegicus [2]): 8%
- Activity [3]: 26%
- Activity [4]: 20%
- Activity (Rattus norvegicus [5]): 15%
- Activity (Rattus norvegicus [6]): 15%
- Activity [7]: 25%
- Activity [8]: 34%
- Activity [9]: 33%
- Activity (Rattus norvegicus [10]): 17%
- Activity (Rattus norvegicus [11]): 10%

Compound: COc1ccc(NNC(=S)N[C@@H]2O[C@H](COC(C)=O)[C@@H](OC(C)=O)[C@H](OC(C)=O)[C@H]2OC(C)=O)cc1
- Activity [1]: 32%
- Activity (Rattus norvegicus [2]): 7%
- Activity [3]: 28%
- Activity [4]: 15%
- Activity (Rattus norvegicus [5]): 12%
- Activity (Rattus norvegicus [6]): 18%
- Activity [7]: 21%
- Activity [8]: 23%
- Activity [9]: 37%
- Activity (Rattus norvegicus [10]): 18%
- Activity (Rattus norvegicus [11]): 10%

Compound: COc1ccc(/C(C)=N/NC(=S)N[C@@H]2O[C@H](COC(C)=O)[C@@H](OC(C)=O)[C@H](OC(C)=O)[C@H]2OC(C)=O)cc1OC
- Activity [1]: 35%
- Activity (Rattus norvegicus [2]): 25%
- Activity [3]: 22%
- Activity [4]: 15%
- Activity (Rattus norvegicus [5]): 23%
- Activity (Rattus norvegicus [6]): 24%
- Activity [7]: 9%
- Activity [8]: 27%
- Activity [9]: 24%
- Activity (Rattus norvegicus [10]): 19%
- Activity (Rattus norvegicus [11]): 22%

Compound: Cc1c(C)c2c(c(C)c1O)CC[C@@](C)(CCC[C@H](C)CCC[C@H](C)CCCC(C)C)O2
- Activity [12]: 53%

Compound: Cc1ccc(C)c(OCCCC(C)(C)C(=O)O)c1 [GEMFIBROZIL]
- Activity (Rattus norvegicus [2]): 34%
- Activity (Rattus norvegicus [5]): 39%
- Activity (Rattus norvegicus [6]): 33%
- Activity (Rattus norvegicus [10]): 38%
- Activity (Rattus norvegicus [11]): 37%

Compound: CC(=O)OC[C@H]1O[C@@H](NC(=S)N/N=C(\C)c2ccc(Br)cc2)[C@H](OC(C)=O)[C@@H](OC(C)=O)[C@@H]1OC(C)=O
- Activity [1]: 29%
- Activity (Rattus norvegicus [2]): 16%
- Activity [3]: 16%
- Activity [4]: 14%
- Activity (Rattus norvegicus [5]): 26%
- Activity (Rattus norvegicus [6]): 26%
- Activity [7]: 21%
- Activity [8]: 24%
- Activity [9]: 33%
- Activity (Rattus norvegicus [10]): 22%
- Activity (Rattus norvegicus [11]): 25%

Compound: CC(=O)OC[C@H]1O[C@@H](NC(=S)N/N=C(\C)c2cccc([N+](=O)[O-])c2)[C@H](OC(C)=O)[C@@H](OC(C)=O)[C@@H]1OC(C)=O
- Activity [1]: 30%
- Activity (Rattus norvegicus [2]): 10%
- Activity [3]: 20%
- Activity [4]: 24%
- Activity (Rattus norvegicus [5]): 19%
- Activity (Rattus norvegicus [6]): 19%
- Activity [7]: 17%
- Activity [8]: 35%
- Activity [9]: 33%
- Activity (Rattus norvegicus [10]): 23%
- Activity (Rattus norvegicus [11]): 18%

Compound: CC(=O)OC[C@H]1O[C@@H](NC(=S)N/N=C(\C)c2cccc(N)c2)[C@H](OC(C)=O)[C@@H](OC(C)=O)[C@@H]1OC(C)=O
- Activity [1]: 35%
- Activity (Rattus norvegicus [2]): 9%
- Activity [3]: 19%
- Activity [4]: 20%
- Activity (Rattus norvegicus [5]): 15%
- Activity (Rattus norvegicus [6]): 20%
- Activity [7]: 23%
- Activity [8]: 38%
- Activity [9]: 38%
- Activity (Rattus norvegicus [10]): 16%
- Activity (Rattus norvegicus [11]): 13%

Compound: OC[C@@H](O)[C@@H](O)[C@H](O)[C@H](O)CO
- Activity [4]: 45%

Compound: CC(=O)OC[C@H]1O[C@@H](NC(=S)N/N=C(\C)c2cc(C)ccc2C)[C@H](OC(C)=O)[C@@H](OC(C)=O)[C@@H]1OC(C)=O
- Activity [1]: 26%
- Activity (Rattus norvegicus [2]): 10%
- Activity [3]: 16%
- Activity [4]: 16%
- Activity (Rattus norvegicus [5]): 18%
- Activity (Rattus norvegicus [6]): 12%
- Activity [7]: 20%
- Activity [8]: 29%
- Activity [9]: 30%
- Activity (Rattus norvegicus [10]): 18%
- Activity (Rattus norvegicus [11]): 17%

Compound: CC(=O)OC[C@H]1O[C@@H](NC(=S)NNc2ccc(F)cc2)[C@H](OC(C)=O)[C@@H](OC(C)=O)[C@@H]1OC(C)=O
- Activity [1]: 34%
- Activity (Rattus norvegicus [2]): 14%
- Activity [3]: 22%
- Activity [4]: 22%
- Activity (Rattus norvegicus [5]): 14%
- Activity (Rattus norvegicus [6]): 18%
- Activity [7]: 15%
- Activity [8]: 36%
- Activity [9]: 29%
- Activity (Rattus norvegicus [10]): 13%
- Activity (Rattus norvegicus [11]): 9%

Compound: CC(=O)OC[C@H]1O[C@@H](NC(=S)N/N=C/c2ccc(Cl)cc2)[C@H](OC(C)=O)[C@@H](OC(C)=O)[C@@H]1OC(C)=O
- Activity [1]: 33%
- Activity (Rattus norvegicus [2]): 12%
- Activity [3]: 23%
- Activity [4]: 13%
- Activity (Rattus norvegicus [5]): 6%
- Activity (Rattus norvegicus [6]): 22%
- Activity [7]: 16%
- Activity [8]: 19%
- Activity [9]: 25%
- Activity (Rattus norvegicus [10]): 14%
- Activity (Rattus norvegicus [11]): 10%

Compound: CC(=O)OC[C@H]1O[C@@H](NC(=S)N/N=C/c2ccc([N+](=O)[O-])cc2)[C@H](OC(C)=O)[C@@H](OC(C)=O)[C@@H]1OC(C)=O
- Activity [1]: 31%
- Activity (Rattus norvegicus [2]): 13%
- Activity [3]: 18%
- Activity [4]: 17%
- Activity (Rattus norvegicus [5]): 14%
- Activity (Rattus norvegicus [6]): 22%
- Activity [7]: 13%
- Activity [8]: 23%
- Activity [9]: 23%
- Activity (Rattus norvegicus [10]): 19%
- Activity (Rattus norvegicus [11]): 11%
